Reference: ChEMBL document CHEMBL5252669, “Semisynthetic blasticidin S ester derivatives show enhanced antibiotic activity” (RSC Med Chem, 2023)
Converted amounts (≈) assume the structure as drawn. The source made the active and inactive calls. The rule behind the calls is not given here.

Columns and labels:
Saccharomyces cerevisiae = test: Antifungal activity against Saccharomyces cerevisiae incubated for 16 hrs by broth microdilution method; type: functional
[1] = Selectivity index, ratio of CC50 for human MRC5 cells to IC50 for Enterococcus faecalis ATCC 29212; type: toxicity; conditions: read-out: Ratio CC50/IC50
[2] = Selectivity index, ratio of CC50 for human MRC5 cells to IC50 for methicillin resistant Staphylococcus aureus; type: toxicity; conditions: read-out: Ratio CC50/IC50
Klebsiella pneumoniae = test: Antibacterial activity against Klebsiella pneumoniae ATCC 29665 incubated for 16 hrs by broth microdilution method; type: functional, organism-based; conditions: for IC50: ATCC 29665, 16 h; for MIC: ATCC 29665, time 16 hrs
Staphylococcus aureus [3] = test: Antibacterial activity against NorA deleted Staphylococcus aureus incubated for 16 hrs by broth microdilution method; type: functional, organism-based; conditions: for IC50: 16 h; for MIC: time 16 hrs
In short: (§1)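 Cation-adjusted Mueller-Hinton broth microdilution. Overnight cultures from single colonies were diluted to OD600 0.004. Final compound range was 256–2 μg mL−1 in 1:1 methanol/water vehicle, with doxycycline and vehicle controls. Plates were incubated 16 h at 37 °C. OD600 was normalized to controls, and MIC was the lowest concentration inhibiting >90% growth. Two biological replicates in duplicate; reported as a range.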

Acinetobacter baumannii = test: Antibacterial activity against Acinetobacter baumannii ATCC 17978 incubated for 16 hrs by broth microdilution method; type: functional, organism-based; conditions: for IC50: ATCC 17978, 16 h; for MIC: ATCC 17978, time 16 hrs
[4] = Selectivity index, ratio of CC50 for human MRC5 cells to IC50 for Acinetobacter baumannii ATCC 17978; type: toxicity; conditions: read-out: Ratio CC50/IC50
Staphylococcus aureus [5] = test: Antibacterial activity against methicillin resistant Staphylococcus aureus ATCC 43300 incubated for 16 hrs by broth microdilution method; type: functional, organism-based; conditions: for IC50: ATCC 43300, 16 h; for MIC: ATCC 43300, time 16 hrs; in short: as §1
Enterococcus [6] = test: Antibacterial activity against vancomycin-resistant Enterococcus incubated for 20 hrs by broth microdilution method
[7] = Selectivity index, ratio of CC50 for human MRC5 cells to IC50 for Staphylococcus aureus; type: toxicity; conditions: read-out: Ratio CC50/IC50
Pseudomonas aeruginosa = test: Antibacterial activity against MexAB-OprM deleted Pseudomonas aeruginosa incubated for 16 hrs by broth microdilution method; type: functional, organism-based; conditions: for IC50: 16 h; for MIC: time 16 hrs
[8] = Cytotoxicity against human MRC5 cells incubated for 24 hrs by MTS assay; type: toxicity, cell-based
In short: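 MRC-5 lung fibroblasts seeded 5000 per well; medium replaced with compound 16–192 μg mL−1 or matching 1:1 methanol:water vehicle; 24 h, then MTS 3–4 h; absorbance 490 nm; viability relative to untreated cells, normalized to vehicle; CC50 from two independent assays in duplicate, mean ± SD.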

[9] = Selectivity index, ratio of CC50 for human MRC5 cells to IC50 for Klebsiella pneumoniae ATCC 29665; type: toxicity; conditions: read-out: Ratio CC50/IC50
[10] = Selectivity index, ratio of CC50 for human MRC5 cells to IC50 for vancomycin-resistant Enterococcus; type: toxicity; conditions: read-out: Ratio CC50/IC50
Staphylococcus aureus [11] = test: Antibacterial activity against wild type Staphylococcus aureus 8810 incubated for 16 hrs by broth microdilution method; type: functional, organism-based; conditions: for IC50: Staphylococcus aureus, 8810, 16 h; for MIC: Staphylococcus aureus, 8810, time 16 hrs; in short: as §1
Candida albicans [12] = test: Antifungal activity against Candida albicans assessed as zone of inhibition incubated for 18 hrs by spot on lawn assay; type: functional, organism-based
In short: (§2)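 Overnight LB cultures diluted to OD600 0.01 in 0.7% LB top agar, overlaid on 1.5% LB agar; 5 mg mL−1 aqueous compound spotted at 35, 25, 10 and 5 μg with 1:1 water/methanol vehicle spot; 37 °C, 18 h; inhibition zone diameter measured by ruler.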

Enterococcus faecalis [13] = test: Antibacterial activity against Enterococcus faecalis ATCC 29212 incubated for 20 hrs by broth microdilution method; conditions: ATCC 29212, 20 h
[14] = Selectivity index, ratio of CC50 for human MRC5 cells to IC50 for NorA deleted Staphylococcus aureus; type: toxicity; conditions: read-out: Ratio CC50/IC50
Candida albicans [15] = test: Antifungal activity against Candida albicans incubated for 16 hrs by broth microdilution method; type: functional
[16] = Selectivity index, ratio of CC50 for human MRC5 cells to IC50 for MexAB-OprM deleted Pseudomonas aeruginosa; type: toxicity; conditions: read-out: Ratio CC50/IC50
Enterococcus [17] = test: Antibacterial activity against vancomycin-resistant Enterococcus assessed as zone of inhibition incubated for 18 hrs by spot on lawn assay; type: functional, organism-based
In short: (§3)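 Spot-on-lawn assay. Plates of 1.5% agar in LB were overlaid with 0.7% LB agar seeded with overnight culture at 0.01 OD600. Aqueous 5 mg mL−1 solutions were spotted at 35, 25, 10 and 5 μg, with a 1:1 water/methanol vehicle spot. After 18 h at 37 °C, inhibition zone diameters were measured with a ruler.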

Staphylococcus aureus [18] = test: Antibacterial activity against methicillin resistant Staphylococcus aureus assessed as zone of inhibition incubated for 18 hrs by spot on lawn assay; type: functional, organism-based; in short: as §3
Staphylococcus aureus [19] = test: Antibacterial activity against NorA deleted Staphylococcus aureus assessed as zone of inhibition incubated for 18 hrs by spot on lawn assay; type: functional, organism-based; in short: as §2
Staphylococcus aureus [20] = test: Antibacterial activity against Staphylococcus aureus assessed as zone of inhibition incubated for 18 hrs by spot on lawn assay; type: functional, organism-based; in short: as §2
Enterococcus faecalis [21] = test: Antibacterial activity against Enterococcus faecalis ATCC 29212 assessed as zone of inhibition incubated for 18 hrs by spot on lawn assay; type: functional, organism-based; in short: as §2

Structure (SMILES) | MIC (Saccharomyces cerevisiae) [µg/mL] | selectivity ratio [1] | selectivity ratio [2] | IC50 (Klebsiella pneumoniae) [µg/mL] | MIC (Klebsiella pneumoniae) [µg/mL] | IC50 (Staphylococcus aureus [3]) [µg/mL] | MIC (Staphylococcus aureus [3]) [µg/mL] | IC50 (Acinetobacter baumannii) [µg/mL] | MIC (Acinetobacter baumannii) [µg/mL] | selectivity ratio [4] | IC50 (Staphylococcus aureus [5]) [µg/mL] | MIC (Staphylococcus aureus [5]) [µg/mL] | IC50 (Enterococcus [6]) [µg/mL] | MIC (Enterococcus [6]) [µg/mL] | selectivity ratio [7] | IC50 (Pseudomonas aeruginosa) [µg/mL] | MIC (Pseudomonas aeruginosa) [µg/mL] | CC50 at 24 h [8] [µg/mL] | selectivity ratio [9] | selectivity ratio [10] | also measured
CN(CC[C@H](N)CC(=O)N[C@H]1C=C[C@H](n2ccc(N)nc2=O)O[C@@H]1C(=O)O)C(=N)N.Cl | 16 | 0.3 | 0.2 | 74.8 | 128 | > 256 | > 256 | 70.4 | 128 | 0.2 | 79.7 | 128 | > 256 | > 256 | 0.2 | 73 | 128 | 16.1 | 0.2 | < 0.1 | IC50 (Staphylococcus aureus [11]): 77 µg/mL; MIC (Staphylococcus aureus [11]): 128 µg/mL; Activity (Candida albicans [12]): Active; IC50 (Enterococcus faecalis [13]): 52.5 µg/mL; MIC (Enterococcus faecalis [13]): 128 µg/mL; selectivity ratio [14]: < 0.1; MIC (Candida albicans [15]): 64 µg/mL; selectivity ratio [16]: 0.2
CN(CC[C@H](N)CC(=O)N[C@H]1C=C[C@H](n2ccc(N)nc2=O)O[C@@H]1C(=O)OCCc1ccccc1)C(=N)N | 64 (≈ 122 µM) | 2.7 | 1.2 | 57.1 (≈ 108 µM) | > 128 | 27.3 (≈ 51.8 µM) | 64 (≈ 122 µM) | 113 (≈ 215 µM) | > 128 | 0.2 | 16.1 (≈ 30.6 µM) | 32 (≈ 60.8 µM) | 13.8 (≈ 26.2 µM) | 32 (≈ 60.8 µM) | 1 | 76.9 (≈ 146 µM) | > 128 | 18.5 (≈ 35.1 µM) | 0.3 | 1.4 | Activity (Enterococcus [17]): Active; Activity (Staphylococcus aureus [18]): Active; Activity (Staphylococcus aureus [19]): Active; IC50 (Staphylococcus aureus [11]): 18.1 µg/mL (≈ 34.4 µM); MIC (Staphylococcus aureus [11]): 64 µg/mL (≈ 122 µM); Activity (Candida albicans [12]): inactive; IC50 (Enterococcus faecalis [13]): 6.9 µg/mL (≈ 13.1 µM); MIC (Enterococcus faecalis [13]): 8 µg/mL (≈ 15.2 µM); Activity (Staphylococcus aureus [20]): Active; selectivity ratio [14]: 0.7; MIC (Candida albicans [15]): > 128 µg/mL; selectivity ratio [16]: 0.2; Activity (Enterococcus faecalis [21]): Active
CCOC(=O)[C@H]1O[C@@H](n2ccc(N)nc2=O)C=C[C@@H]1NC(=O)C[C@@H](N)CCN(C)C(=N)N.Cl.Cl.Cl | 32 | 0.9 | 0.5 | 73.9 | > 128 | 20 | 32 | 30.4 | 64 | 0.3 | 17 | 32 | 34.4 | 64 | 0.8 | 67 | > 128 | 8.9 | 0.1 | 0.3 | Activity (Enterococcus [17]): Active; Activity (Staphylococcus aureus [18]): Active; Activity (Staphylococcus aureus [19]): Active; IC50 (Staphylococcus aureus [11]): 11.6 µg/mL; MIC (Staphylococcus aureus [11]): 32 µg/mL; Activity (Candida albicans [12]): inactive; IC50 (Enterococcus faecalis [13]): 9.9 µg/mL; MIC (Enterococcus faecalis [13]): 16 µg/mL; Activity (Staphylococcus aureus [20]): Active; selectivity ratio [14]: 0.4; MIC (Candida albicans [15]): > 256 µg/mL; selectivity ratio [16]: 0.1; Activity (Enterococcus faecalis [21]): Active
CCCCOC(=O)[C@H]1O[C@@H](n2ccc(N)nc2=O)C=C[C@@H]1NC(=O)C[C@@H](N)CCN(C)C(=N)N | 64 (≈ 134 µM) | 1.3 | 0.7 | 82.1 (≈ 172 µM) | > 128 | 34.6 (≈ 72.3 µM) | 64 (≈ 134 µM) | 61.5 (≈ 129 µM) | > 128 | 0.3 | 28.1 (≈ 58.7 µM) | 64 (≈ 134 µM) | 130 (≈ 272 µM) | 256 (≈ 535 µM) | 0.9 | 79.8 (≈ 167 µM) | > 128 | 21.2 (≈ 44.3 µM) | 0.3 | 0.2 | Activity (Enterococcus [17]): Active; Activity (Staphylococcus aureus [18]): Active; Activity (Staphylococcus aureus [19]): Active; IC50 (Staphylococcus aureus [11]): 23.9 µg/mL (≈ 49.9 µM); MIC (Staphylococcus aureus [11]): 64 µg/mL (≈ 134 µM); Activity (Candida albicans [12]): inactive; IC50 (Enterococcus faecalis [13]): 16.1 µg/mL (≈ 33.6 µM); MIC (Enterococcus faecalis [13]): 32 µg/mL (≈ 66.9 µM); Activity (Staphylococcus aureus [20]): Active; selectivity ratio [14]: 0.6; MIC (Candida albicans [15]): > 256 µg/mL; selectivity ratio [16]: 0.3; Activity (Enterococcus faecalis [21]): Active
